Results reported in publication PMC7528620 (Clinical cancer research : an official journal of the …, 2019).
Marks after values point to notes of the source that are not given here.

How the values were obtained:
[1] = tested on: patients with advanced solid tumors; conditions: 36 patients with advanced solid tumors; cited from earlier work
advanced malignancies [2] = assay: Objective response assessment, study INCB 57643-101; assay type: in vivo, human; conditions: for reduction in spleen size by manual palpation: one MF patient
Method in brief: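 Open-label phase 1/2 study in adults (≥18 y) with relapsed/refractory advanced malignancies. Oral dosing was 8–16 mg QD, continuous, as monotherapy (escalation; expansion at 12 mg QD) or from 8 mg QD combined with standard-of-care agents, in 21- or 28-day cycles. Response was assessed with malignancy-specific criteria in patients with ≥1 dose, measurable/evaluable baseline disease and ≥1 post-baseline assessment.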

[3] = Effect of a high-fat meal on PK of INCB057643; assay type: in vivo, human
Method in brief: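 Steady-state plasma PK was compared within 12 patients, each dosed orally once daily in the fasted state and with a high-fat meal. Parameters (Tmax, Cmax, AUCtau) came from noncompartmental analysis. The fed/fasted ratio of geometric means is reported with its 90% CI.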

[4] = tested on: patients with advanced malignancies; assay: Safety and tolerability, phase 1/2 study INCB 57643-101; assay type: in vivo; conditions: for TRAEs (any): all treatment groups; for TRAE thrombocytopenia: incl. platelet counts decreased
[5] = Plasma pharmacokinetics, study INCB 57643-101; assay type: in vivo, human; conditions: for half-life: human, plasma
Method in brief: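 Plasma PK used noncompartmental analysis in patients given ≥1 dose with ≥1 PK sample, dosed orally at 8, 12 or 16 mg QD continuously. Steady-state oral clearance (CLss/F) and terminal half-life are reported as mean with SD.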

[6] = tested on: coagulation factor VII (Factor VII); assay: Olink multiplex proximity extension assay of patient plasma; assay type: in vivo, human; conditions: cycle 1 day 8
Method in brief: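 Plasma from 80 patients dosed orally at 8, 12 or 16 mg QD was collected at baseline (cycle 1 day 1) and on treatment (cycle 1 day 8, cycle 2 day 1, cycle 4 day 1). About 1,012 proteins were profiled by multiplex proximity extension assay. Factor VII is expressed as fold-change versus baseline.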

CYP3A4 = CYP3A4 (Homo sapiens, UniProt P08684); assay: In vitro metabolism studies; assay type: in vitro ADME
Sequence of CYP3A4 (P08684 whole entry): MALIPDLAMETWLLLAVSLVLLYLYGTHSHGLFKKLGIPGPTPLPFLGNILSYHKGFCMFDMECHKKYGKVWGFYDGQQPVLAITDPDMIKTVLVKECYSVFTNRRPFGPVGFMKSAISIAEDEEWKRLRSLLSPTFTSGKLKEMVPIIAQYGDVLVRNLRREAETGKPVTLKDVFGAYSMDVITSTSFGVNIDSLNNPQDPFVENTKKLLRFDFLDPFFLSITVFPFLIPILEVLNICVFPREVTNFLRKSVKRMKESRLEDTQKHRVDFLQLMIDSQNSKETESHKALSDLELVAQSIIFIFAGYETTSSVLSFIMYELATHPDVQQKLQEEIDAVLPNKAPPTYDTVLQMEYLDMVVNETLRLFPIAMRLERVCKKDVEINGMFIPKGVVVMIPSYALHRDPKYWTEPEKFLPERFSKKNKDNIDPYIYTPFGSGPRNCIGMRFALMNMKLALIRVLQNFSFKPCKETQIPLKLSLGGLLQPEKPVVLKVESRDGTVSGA

[7] = Plasma pharmacokinetics, study INCB 54329-101; assay type: in vivo, human
Method in brief: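 Plasma PK used noncompartmental analysis in patients given ≥1 dose with ≥1 PK sample. Oral dosing was 15–30 mg QD or 15–25 mg BID, continuous or intermittent; the first 3 patients also received a single 5-mg PK dose at day 0. Steady-state oral clearance (CLss/F) and terminal half-life are reported as mean with SD.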

advanced malignancies [8] = assay: Objective response assessment, study INCB 54329-101; assay type: in vivo, human
Method in brief: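 Open-label phase 1/2 monotherapy study in adults (≥18 y) with relapsed/refractory advanced malignancies and ECOG ≤1. Oral dosing was 15–30 mg QD or 15–25 mg BID, continuous or intermittent (5/2, 4/3, 7/7 days on/off), in 21-day cycles. Part 2 used intrapatient titration from 20 mg BID. Response was assessed with malignancy-specific criteria in patients with ≥1 dose, measurable/evaluable baseline disease and ≥1 post-baseline assessment.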

[9] = tested on: patients with advanced malignancies; assay: Safety and tolerability, phase 1/2 study INCB 54329-101; assay type: in vivo; conditions: for TRAEs (any): all treatment groups; for TRAE thrombocytopenia: incl. platelet counts decreased
CYP2C19 = CYP2C19 (Homo sapiens, UniProt P33261); assay: In vitro metabolism studies; assay type: in vitro ADME
Sequence of CYP2C19 (P33261 whole entry): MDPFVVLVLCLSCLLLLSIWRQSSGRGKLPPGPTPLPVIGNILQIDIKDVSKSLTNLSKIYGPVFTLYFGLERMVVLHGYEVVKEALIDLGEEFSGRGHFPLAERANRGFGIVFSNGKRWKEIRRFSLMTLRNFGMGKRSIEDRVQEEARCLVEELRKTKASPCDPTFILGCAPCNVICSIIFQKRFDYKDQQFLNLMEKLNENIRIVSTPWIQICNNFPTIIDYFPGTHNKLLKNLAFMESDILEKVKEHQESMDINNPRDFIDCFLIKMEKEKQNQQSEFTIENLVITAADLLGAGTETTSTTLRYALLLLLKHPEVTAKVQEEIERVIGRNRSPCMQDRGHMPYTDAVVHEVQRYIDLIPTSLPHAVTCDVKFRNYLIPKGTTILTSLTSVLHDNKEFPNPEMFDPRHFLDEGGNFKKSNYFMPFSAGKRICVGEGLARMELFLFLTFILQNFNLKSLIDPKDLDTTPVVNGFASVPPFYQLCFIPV

[10] = Part 2 TGA, 12 mg QD, 86 patients
[11] = Part 3, 8 mg QD in combination with SOC agents, 13 patients

Cc1noc(C)c1-c1cnc2c(-c3ccc(C(=O)O)cc3)cn([C@@H](C)c3ccccn3)c2c1 [PLX51107]
INR increase, patients [1]: 17%

CN1C(=O)C(C)(C)Oc2c(-c3cn(C)c(=O)c4[nH]ccc34)cc(S(C)(=O)=O)cc21 [INCB057643]
patients with objective responses (advanced malignancies [2]; 134 patients): 6 patients
patients who maintained SD for ≥6 months (advanced malignancies [2]; all with solid tumors): 6 patients
duration of complete response (advanced malignancies [2]; follicular lymphoma patient, 8 mg QD, ongoing at data cutoff): > 2 years
patients with SD as best response (advanced malignancies [2]; in vivo): Twenty-seven
patients with progressive disease as best response (advanced malignancies [2]; in vivo): Forty-one
discontinuation, primary reason disease progression (advanced malignancies [2]; n = 134): 76 (57) n (%)
reduction in spleen size by manual palpation (advanced malignancies [2]; 8 mg QD + ruxolitinib): 77%
reduction in spleen size by manual palpation (advanced malignancies [2]; 12 mg QD monotherapy): 92.5%
fed vs. fasted geometric mean ratio of Cmax ([3]; 90% CI 0.78–1.01): 0.89
fed vs. fasted geometric mean ratio of AUCtau ([3]; 90% CI 0.99–1.29): 1.13
increase of geometric mean AUCtau by high-fat meal ([3]; fed vs fasted): 13%
lowering of geometric mean Cmax by high-fat meal ([3]; fed vs fasted): 11%
patients requiring dose interruptions and/or reductions due to AEs ([4]; 16 mg QD cohort, cycles 1 and 2): 50%
patients with ≥1 any grade TRAE ([4]; 134 enrolled patients): 86%
tolerability of the 16 mg QD dose ([4]; Part 1 TGA): not tolerated
DLTs ([4]; Part 1 TGA, grade 3 increased INR, 16 mg QD cohort of 8 patients): 1 DLT
TRAEs leading to dose interruptions ([4]; Part 2 TGA, 12 mg QD): 35%
TRAEs leading to dose reductions ([4]; Part 2 TGA, 12 mg QD): 11%
patients with a grade 3/4 TRAE [4, 10]: 36%
patients with a serious TRAE [4, 10]: 13%
patients with a grade 3/4 TRAE ([4]; Part 2 TGB, 12 mg QD, 5 patients): 40%
patients requiring dose interruption ([4]; Part 2 TGB, 12 mg QD, febrile neutropenia and thrombocytopenia): 20%
TRAEs leading to dose interruptions [4, 11]: 6 patients
TRAEs leading to dose reductions [4, 11]: 4 patients
incidence of TRAE anemia ([4]; any grade): 14%
incidence of TRAE decreased appetite ([4]; any grade): 22%
incidence of TRAE diarrhea ([4]; any grade): 16%
incidence of TRAE dysgeusia ([4]; any grade): 16%
incidence of TRAE fatigue ([4]; any grade): 30%
incidence of TRAE hyperglycemia ([4]; any grade): 13%
incidence of TRAE nausea ([4]; any grade): 30%
incidence of TRAE thrombocytopenia ([4]; any grade): 32%
incidence of TRAE vomiting ([4]; any grade): 16%
patients with treatment-related INR increased events ([4]; any grade): Seven
TRAEs (any) ([4]; any grade, n = 134): 115 (86) n (%)
TRAE anemia ([4]; any grade, n = 134): 19 (14) n (%)
TRAE decreased appetite ([4]; any grade, n = 134): 30 (22) n (%)
TRAE diarrhea ([4]; any grade, n = 134): 21 (16) n (%)
TRAE dysgeusia ([4]; any grade, n = 134): 22 (16) n (%)
TRAE fatigue ([4]; any grade, n = 134): 40 (30) n (%)
TRAE hyperglycemia ([4]; any grade, n = 134): 18 (13) n (%)
TRAE nausea ([4]; any grade, n = 134): 40 (30) n (%)
TRAE vomiting ([4]; any grade, n = 134): 21 (16) n (%)
TRAE thrombocytopenia ([4]; any grade, n = 134): 43 (32) n (%)
MTD per protocol definition ([4]; at 16 mg QD): not reached
incidence of TRAE INR increased ([4]; grade ≥3): 2%
incidence of TRAE anemia ([4]; grade ≥3): 10%
incidence of TRAE dehydration ([4]; grade ≥3): 2%
incidence of TRAE diarrhea ([4]; grade ≥3): 2%
incidence of TRAE hyperglycemia ([4]; grade ≥3): 3%
incidence of TRAE hyponatremia ([4]; grade ≥3): 2%
incidence of TRAE nausea ([4]; grade ≥3): 2%
incidence of TRAE syncope ([4]; grade ≥3): 2%
incidence of TRAE vomiting ([4]; grade ≥3): 2%
TRAEs (any) ([4]; grade ≥3, n = 134): 48 (36) n (%)
TRAE anemia ([4]; grade ≥3, n = 134): 14 (10) n (%)
TRAE decreased appetite ([4]; grade ≥3, n = 134): 0 (0) n (%)
TRAE diarrhea ([4]; grade ≥3, n = 134): 2 (2) n (%)
TRAE dysgeusia ([4]; grade ≥3, n = 134): 0 (0) n (%)
TRAE fatigue ([4]; grade ≥3, n = 134): 1 (1) n (%)
TRAE hyperglycemia ([4]; grade ≥3, n = 134): 4 (3) n (%)
TRAE nausea ([4]; grade ≥3, n = 134): 2 (2) n (%)
TRAE vomiting ([4]; grade ≥3, n = 134): 2 (2) n (%)
TRAE thrombocytopenia ([4]; grade ≥3, n = 134): 24 (18) n (%)
deaths deemed related to treatment ([4]; human, in vivo): 2 deaths
deaths during the study ([4]; human, in vivo): 17 deaths
discontinuation, primary reason adverse event ([4]; n = 134): 20 (15) n (%)
discontinuation, primary reason death ([4]; n = 134): 9 (7) n (%)
patients requiring dose reductions ([4]; overall): 11%
patients who discontinued treatment due to TRAEs ([4]; overall): 11%
half-life ([5]; oral): ~600 min
half-life ([5]; po): 666 min
oral clearance CLss/F, mean [SD] ([5]; overall, oral dosing, patients): 11.1 [4.97] L/h
Factor VII mean [SEM] fold decrease vs. baseline ([6]; 8 mg): −0.32 [0.10]
Factor VII mean [SEM] fold decrease vs. baseline ([6]; 12 mg): −0.53 [0.14]
Factor VII mean [SEM] fold decrease vs. baseline ([6]; 16 mg): −0.53 [0.33]

Cc1noc(C)c1-c1ccc2[nH]c(=O)n3c2c1OC[C@@H]3c1ccccn1 [INCB054329]
metabolism by CYP3A4 (CYP3A4): metabolized
half-life ([7]; as summarised in discussion): < 5 h
oral clearance CLss/F, mean [SD] ([7]; overall, oral dosing, patients): 95.5 [135] L/h
terminal elimination half-life t1/2, mean [SD] ([7]; overall, oral dosing, patients): 2.24 [2.03] hours
confirmed clinical response (advanced malignancies [8]; 69 patients): none and no confirmed clinical responses
patients with stable disease as best response (advanced malignancies [8]; all with solid tumors): Twenty-one
patients who maintained SD for ≥6 months (advanced malignancies [8]; in vivo): 4 patients
discontinuation, primary reason disease progression (advanced malignancies [8]; n = 69): 53 (77) n (%)
patients with ≥1 any grade TRAE ([9]; 69 enrolled patients): 78%
MTD per protocol ([9]; Part 1 TGA): not reached
DLTs ([9]; Part 1 TGA, both grade 4 thrombocytopenia at 30 mg QD and 22.5 mg BID): 2 DLTs
DLTs ([9]; Part 1 TGB, 20 mg BID): No DLTs
TRAEs leading to dose interruptions ([9]; Part 1 TGB, due to grade 3 hyperglycemia): 2 patients
tolerability of the 20 mg BID starting dose ([9]; Part 2 dose titration): not tolerated
patients requiring dose interruption due to TRAEs ([9]; Part 2 dose titration, 20 mg BID start, 11 patients): 45%
incidence of TRAE anemia ([9]; any grade): 10%
incidence of TRAE decreased appetite ([9]; any grade): 26%
incidence of TRAE fatigue ([9]; any grade): 29%
incidence of TRAE nausea ([9]; any grade): 35%
incidence of TRAE thrombocytopenia ([9]; any grade): 33%
incidence of TRAE vomiting ([9]; any grade): 10%
TRAEs (any) ([9]; any grade, n = 69): 54 (78) n (%)
TRAE anemia ([9]; any grade, n = 69): 7 (10) n (%)
TRAE decreased appetite ([9]; any grade, n = 69): 18 (26) n (%)
TRAE diarrhea ([9]; any grade, n = 69): 12 (17) n (%)
TRAE dysgeusia ([9]; any grade, n = 69): 9 (13) n (%)
TRAE fatigue ([9]; any grade, n = 69): 20 (29) n (%)
TRAE hyperglycemia ([9]; any grade, n = 69): 3 (4)^c n (%)
TRAE nausea ([9]; any grade, n = 69): 24 (35) n (%)
TRAE vomiting ([9]; any grade, n = 69): 7 (10) n (%)
TRAE thrombocytopenia ([9]; any grade, n = 69): 23 (33) n (%)
incidence of TRAE AST increased ([9]; grade ≥3): 4%
incidence of TRAE anemia ([9]; grade ≥3): 6%
incidence of TRAE hyperglycemia ([9]; grade ≥3): 3%
incidence of TRAE neutropenia ([9]; grade ≥3): 6%
TRAEs (any) ([9]; grade ≥3, n = 69): 16 (23) n (%)
TRAE anemia ([9]; grade ≥3, n = 69): 4 (6) n (%)
TRAE decreased appetite ([9]; grade ≥3, n = 69): 0 (0) n (%)
TRAE diarrhea ([9]; grade ≥3, n = 69): 0 (0) n (%)
TRAE dysgeusia ([9]; grade ≥3, n = 69): 0 (0) n (%)
TRAE fatigue ([9]; grade ≥3, n = 69): 0 (0) n (%)
TRAE hyperglycemia ([9]; grade ≥3, n = 69): 2 (3) n (%)
TRAE nausea ([9]; grade ≥3, n = 69): 1 (1) n (%)
TRAE vomiting ([9]; grade ≥3, n = 69): 1 (1) n (%)
TRAE thrombocytopenia ([9]; grade ≥3, n = 69): 9 (13) n (%)
deaths deemed treatment-related ([9]; in vivo): none
discontinuation, primary reason adverse event ([9]; n = 69): 2 (3) n (%)
discontinuation, primary reason death ([9]; n = 69): 1 (1) n (%)
TRAEs leading to dose interruptions ([9]; overall): 29%
TRAEs leading to dose reductions ([9]; overall): 7%
dose interruptions due to thrombocytopenia ([9]; overall): 17%
patients who discontinued treatment due to TRAEs ([9]; overall): 4%
serious TRAE anemia ([9]; overall): 2 patients
serious TRAE thrombocytopenia ([9]; overall): 4 patients
patients experiencing serious TRAEs ([9]; overall, n = 69): 7 patients
metabolism by CYP2C19 (CYP2C19): metabolized
